Here are results for two compounds from ChEMBL document CHEMBL1126826, “2'-(Trimethylammonio)ethyl 4-(hexadecyloxy)-3(S)-methoxybutanephosphonate: a novel potent antineoplastic agent” (J Med Chem, 1993).

Several values for one entry are separate records, joined by “and”; a condition that tells them apart may be missing. Equal values may be shown once.

Experiment [1] can be described thus: Effect on […] cell growth expressed as percent number of colonies compared to contro at a concentration of 2.5 uM. Format: functional, Mus musculus. Summed up: (§1)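 WEHI-3B murine cells grown in methyl cellulose/RPMI colony (clonogenic) assay with compound at a range of concentrations for 5 days in 60-mm dishes. Colonies counted after 5 days and expressed as percentage of untreated control colonies. Mean of three experiments run in triplicate ± SD. IC50 taken from the concentration-response.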

Experiment [2] in a line: Effect on […] cell growth expressed as percent number of colonies compared to contro at a concentration of 5 uM. Format: functional, Mus musculus. Put shortly: as §1
Experiment [3] is described as follows: Compounds were evaluated for antineoplastic activity against […] cells using clonogenic assays. Format: functional, cell-based. To be noted: Mus musculus. Summed up: as §1
Experiment [4] is described as follows: Effect on […] cell growth expressed as percent number of colonies compared to contro at a concentration of 10 uM. Format: functional, Mus musculus. Put shortly: as §1
Experiment [5] can be described thus: Effect on […] cell growth expressed as percent number of colonies compared to contro at a concentration of 20 uM. Format: functional, Mus musculus. Put shortly: as §1
Experiment [6] can be described thus: Effect on […] cell growth expressed as percent number of colonies compared to contro at a concentration of 0.6 uM. Format: functional, cell-based. The conditions noted are these: Mus musculus. Summed up:
as §1

Experiment [7] is described as follows: Effect on […] cell growth expressed as percent number of colonies compared to contro at a concentration of 1.2 uM. Format: functional, Mus musculus. Put shortly:
as §1

The nature of experiment [8]: Effect on […] cell growth expressed as percent number of colonies compared to control at a concentration of 5 uM. Format: functional, Mus musculus. Put shortly:
as §1

Experiment [9] is described as follows: Compounds were evaluated for antineoplastic activity against […] cells using clonogenic assays. Format: functional, cell-based. The conditions noted are these: Mus musculus. Put shortly:
as §1

The nature of experiment [10]: Effect on […] cell growth expressed as percent number of colonies compared to control at a concentration of 10 uM. Format: functional, Mus musculus. Summed up:
as §1

Experiment [11] is described as follows: Effect on […] cell growth expressed as percent number of colonies compared to control at a concentration of 20 uM. Format: functional, Mus musculus. Summed up: as §1
Experiment [12] is described as follows: Effect on […] cell growth expressed as percent number of colonies compared to control at a concentration of 1.2 uM. Format: functional, Mus musculus. Put shortly: as §1
A short description of experiment [13]: Effect on […] cell growth expressed as percent number of colonies compared to control at a concentration of 2.5 uM. Format: functional, Mus musculus. Summed up: as §1

Broadly, the IC50 is the concentration at which inhibition is half-maximal. Low values mean higher potency, high ones lower potency. Turning to `CCCCCCCCCCCCCCCCCCOCC(COP(=O)([O-])OCC[N+](C)(C)C)OC` (stereo not drawn) [EDELFOSINE], the Control is reported as 68% in experiment [1]; 48% in experiment [2]; 36% in experiment [4]; 30% in experiment [5]; 91% in [7]. In experiment [3], this compound returned an IC50 of 2500 nM. Besides, the percent of control colonies in [6] came to 105%.

With `CCCCCCCCCCCCCCCCOC[C@H](CCP(=O)([O-])OCC[N+](C)(C)C)OC`, the Control in experiment [8] is 58% and 48%; in experiment [10], 30%; in [11] it was 32%; in [12] it was 95%; in experiment [13] it was 88%. Also, inhibition in [9] was half-maximal at 2500 nM (IC50).
